Source: ChEMBL document CHEMBL1140048, “NO-donors. Part 17: Synthesis and antimicrobial activity of novel ketoconazole-NO-donor hybrid compounds” (Bioorg Med Chem, 2008)
Values after ≈ are worked out from the molar mass of the structure shown.

Key:
Fusarium oxysporum [1] = assay: Antifungal activity against Fusarium oxysporum after 24 hrs by agar diffusion method
Nakaseomyces glabratus [2] = assay: Antifungal activity against Candida glabrata after 24 hrs by broth microdilution method; assay type: functional
Outline: (§1)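 Broth microdilution per NCCLS in RPMI 1640 (L-glutamine, MOPS, no bicarbonate). An 8 mM stock in DMSO/methanol 1:10 is serially diluted twofold; NONOate salts go through 0.1 M NaOH, with only the last step in medium. Inoculum is 6×10^3 CFU/mL final. A. fumigatus and A. terreus are incubated 24 h at 37 °C; others at 30 °C. MIC is the lowest dilution without visible growth, read nephelometrically.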

Nakaseomyces glabratus [3] = assay: Ratio of MIC for drug to ketoconazole against Candida glabrata; assay type: functional
Outline: (§2)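 FIC is calculated as the MIC of the test compound divided by the MIC of ketoconazole. Both MICs come from 24 h NCCLS broth microdilution in RPMI 1640/MOPS, starting from an 8 mM stock in twofold dilutions, at 6×10^3 CFU/mL. Incubation is at 37 °C for A. fumigatus and A. terreus and at 30 °C for the other strains.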

[4] = system: Sporobolomyces salmonicolor; assay: Antifungal activity against Sporobolomyces salmonicolor after 24 hrs by broth microdilution method; assay type: functional
Outline: as §1

Aspergillus fumigatus [5] = assay: Antifungal activity against Aspergillus fumigatus after 24 hrs by broth microdilution method; assay type: functional
Outline: as §1

Aspergillus terreus [6] = assay: Ratio of MIC for drug to ketoconazole against Aspergillus terreus; assay type: functional
Outline: as §2

Aspergillus terreus [7] = assay: Antifungal activity against Aspergillus terreus after 24 hrs by broth microdilution method; assay type: functional
Outline: as §1

Candida albicans [8] = assay: Ratio of MIC for drug to ketoconazole against Candida albicans; assay type: functional
Outline: as §2

[9] = system: Sporobolomyces salmonicolor; assay: Ratio of MIC for drug to ketoconazole against Sporobolomyces salmonicolor; assay type: functional
Outline: as §2

Aspergillus niger [10] = assay: Ratio of MIC for drug to ketoconazole against Aspergillus niger; assay type: functional
Outline: as §2

Fusarium oxysporum [11] = assay: Ratio of MIC for drug to ketoconazole against Fusarium oxysporum; assay type: functional
Penicillium chrysogenum [12] = assay: Antifungal activity against Penicillium notatum after 24 hrs by broth microdilution method; assay type: functional
Outline: as §1

Aspergillus niger [13] = assay: Antifungal activity against Aspergillus niger after 24 hrs by broth microdilution method; assay type: functional
Outline: as §1

Aspergillus fumigatus [14] = assay: Ratio of MIC for drug to ketoconazole against Aspergillus fumigatus; assay type: functional
Outline: as §2

Penicillium chrysogenum [15] = assay: Ratio of MIC for drug to ketoconazole against Penicillium notatum; assay type: functional
Outline: as §2

Candida albicans [16] = assay: Antifungal activity against Candida albicans after 24 hrs by broth microdilution method; assay type: functional
Outline: as §1

Candida = assay: Antifungal activity against Candida sp. by microdilution assay; assay type: functional
Outline: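 Broth microdilution per NCCLS guidelines in RPMI 1640 (L-glutamine, MOPS, no bicarbonate). An 8 mM stock in DMSO/methanol (1:10) was serially diluted twofold in medium; NONOate sodium salts were diluted in 0.1 M NaOH, with only the final step in medium, used at once. Final inoculum 6×10^3 CFU/mL, 30 °C, 24 h. MIC read nephelometrically as the lowest dilution with no visible growth.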

[17] = Chemical stability of compound assessed as half life of nitric oxide release at pH 7.4; assay type: physicochemical; settings: buffer

Row | SMILES | MIC (Fusarium oxysporum [1]) [µM] | MIC (Nakaseomyces glabratus [2]) [µM] | Ratio (Nakaseomyces glabratus [3]) | MIC [4] [µM] | MIC (Aspergillus fumigatus [5]) [µM] | Ratio (Aspergillus terreus [6]) | MIC (Aspergillus terreus [7]) [µM] | Ratio (Candida albicans [8]) | Ratio [9] | Ratio (Aspergillus niger [10]) | Ratio (Fusarium oxysporum [11]) | MIC (Penicillium chrysogenum [12]) [µM] | MIC (Aspergillus niger [13]) [µM] | Ratio (Aspergillus fumigatus [14]) | Ratio (Penicillium chrysogenum [15]) | MIC (Candida albicans [16]) [µM] | MIC (Candida) [µg/mL] | t1/2 [17] [min]
1 | O=[N+]([O-])OCCN1CCN(c2ccc(OC[C@H]3CO[C@](Cn4ccnc4)(c4ccc(Cl)cc4Cl)O3)cc2)CC1 | 1000 (≈ 578 µg/mL) | 6.25 (≈ 3.62 µg/mL) | 0.5 | 15.6 (≈ 9.02 µg/mL) | 1000 (≈ 578 µg/mL) | 32 | 1000 (≈ 578 µg/mL) | 0.5 | 10 | 4 | 2 | 62.5 (≈ 36.2 µg/mL) | 250 (≈ 145 µg/mL) | 16 | 7.81 | 12.5 (≈ 7.23 µg/mL) |  | 
2 | CCO/N=[N+](\[O-])N1CCN(c2ccc(OC[C@H]3CO[C@](Cn4ccnc4)(c4ccc(Cl)cc4Cl)O3)cc2)CC1 | 50 (≈ 28.9 µg/mL) | 3.13 (≈ 1.81 µg/mL) | 0.25 | 0.16 (≈ 0.0924 µg/mL) | 12.5 (≈ 7.22 µg/mL) | 0.1 | 3.13 (≈ 1.81 µg/mL) | 2 | 0.1 | 0.025 | 0.1 | 1.25 (≈ 0.722 µg/mL) | 1.56 (≈ 0.901 µg/mL) | 0.2 | 0.16 | 50 (≈ 28.9 µg/mL) |  | 
3 | O=C(CO/N=[N+](\[O-])N1CCCC1)N1CCN(c2ccccc2)CC1 | > 2000 | > 2000 |  | > 2000 | > 2000 |  | > 2000 |  |  |  |  | > 2000 | > 2000 |  |  | > 2000 |  | 
4 | CC(C)(CO[N+](=O)[O-])C(=O)N1CCN(c2ccccc2)CC1 | > 2000 | > 2000 |  | > 2000 | > 2000 |  | > 2000 |  |  |  |  | > 2000 | > 2000 |  |  | > 2000 |  | 
5 | COCO/N=[N+](\[O-])N1CCN(c2ccc(OC[C@H]3CO[C@](Cn4ccnc4)(c4ccc(Cl)cc4Cl)O3)cc2)CC1 | 250 (≈ 148 µg/mL) | 3.13 (≈ 1.86 µg/mL) | 0.25 | 2 (≈ 1.19 µg/mL) | 8 (≈ 4.75 µg/mL) | 0.26 | 8 (≈ 4.75 µg/mL) | 1 | 1.3 | 0.06 | 0.5 | 1.56 (≈ 0.926 µg/mL) | 4 (≈ 2.37 µg/mL) | 0.13 | 0.2 | 25 (≈ 14.8 µg/mL) |  | 
6 | O=[N+]([O-])OCCN1CCN(c2ccccc2)CC1 | > 2000 | > 2000 |  | > 2000 | > 2000 |  | > 2000 |  |  |  |  | > 2000 | > 2000 |  |  | > 2000 |  | 
7 | NCCN(CCN)/[N+]([O-])=N/O |  |  |  |  |  |  |  |  |  |  |  |  |  |  |  |  | 2000 (≈ 12.3 mM) | 
8 | NCCCN(CCCN)N(O)N=O |  |  |  |  |  |  |  |  |  |  |  |  |  |  |  |  | 5000 (≈ 26.1 mM) | 
9 | O=C(CO/N=[N+](\[O-])N1CCCC1)N1CCN(c2ccc(OC[C@H]3CO[C@](Cn4ccnc4)(c4ccc(Cl)cc4Cl)O3)cc2)CC1 | 1000 (≈ 661 µg/mL) | 12.5 (≈ 8.26 µg/mL) | 1 | 2 (≈ 1.32 µg/mL) | 125 (≈ 82.6 µg/mL) | 2 | 62.5 (≈ 41.3 µg/mL) | 1 | 1.3 | 1 | 2 | 8 (≈ 5.28 µg/mL) | 62.5 (≈ 41.3 µg/mL) | 2 | 1 | 25 (≈ 16.5 µg/mL) |  | 
10 | COCO/N=[N+](\[O-])N1CCN(c2ccccc2)CC1 | > 2000 | > 2000 |  | > 2000 | > 2000 |  | > 2000 |  |  |  |  | > 2000 | > 2000 |  |  | > 2000 |  | 
11 | CC(=O)N1CCN(c2ccc(OCC3COC(Cn4ccnc4)(c4ccc(Cl)cc4Cl)O3)cc2)CC1 (stereo not drawn) [KETOCONAZOLE] | 500 (≈ 266 µg/mL) | 12.5 (≈ 6.64 µg/mL) |  | 1.56 (≈ 0.829 µg/mL) | 62.5 (≈ 33.2 µg/mL) |  | 31.2 (≈ 16.6 µg/mL) |  |  |  |  | 8 (≈ 4.25 µg/mL) | 62.5 (≈ 33.2 µg/mL) |  |  | 25 (≈ 13.3 µg/mL) |  | 
12 | Clc1ccc([C@@]2(Cn3ccnc3)OC[C@H](COc3ccc(N4CCNCC4)cc3)O2)c(Cl)c1 | 2000 (≈ 979 µg/mL) | 50 (≈ 24.5 µg/mL) | 4 | 25 (≈ 12.2 µg/mL) | 2000 (≈ 979 µg/mL) | 64 | 2000 (≈ 979 µg/mL) | 1 | 16 | 32 | 4 | 250 (≈ 122 µg/mL) | 2000 (≈ 979 µg/mL) | 32 | 31.25 | 25 (≈ 12.2 µg/mL) |  | 
13 | O=C(CO[N+](=O)[O-])N1CCN(c2ccc(OC[C@H]3CO[C@](Cn4ccnc4)(c4ccc(Cl)cc4Cl)O3)cc2)CC1 | 100 (≈ 59.2 µg/mL) | 1.56 (≈ 0.924 µg/mL) | 0.12 | 0.16 (≈ 0.0948 µg/mL) | 25 (≈ 14.8 µg/mL) | 0.4 | 12.5 (≈ 7.41 µg/mL) | 1 | 0.1 | 0.2 | 0.2 | 2.5 (≈ 1.48 µg/mL) | 12.5 (≈ 7.41 µg/mL) | 0.4 | 0.31 | 25 (≈ 14.8 µg/mL) |  | 
14 | CCO/N=[N+](\[O-])N1CCN(c2ccccc2)CC1 | > 2000 | > 2000 |  | > 2000 | > 2000 |  | > 2000 |  |  |  |  | > 2000 | > 2000 |  |  | > 2000 |  | 
15 | [Na+].[O-]/N=[N+](\[O-])N1CCN(c2ccc(OC[C@H]3CO[C@](Cn4ccnc4)(c4ccc(Cl)cc4Cl)O3)cc2)CC1 | 200 | 12.5 | 1 | 1.25 | 200 | 3.2 | 100 | 4 | 0.8 | 1.6 | 0.4 | 20 | 100 | 3.2 | 2.5 | 100 |  | 4.5
16 | O=C(CO[N+](=O)[O-])N1CCN(c2ccccc2)CC1 | > 2000 | > 2000 |  | > 2000 | > 2000 |  | > 2000 |  |  |  |  | > 2000 | > 2000 |  |  | > 2000 |  | 
17 | CC(C)(CO[N+](=O)[O-])C(=O)N1CCN(c2ccc(OC[C@H]3CO[C@](Cn4ccnc4)(c4ccc(Cl)cc4Cl)O3)cc2)CC1 | 25 (≈ 15.9 µg/mL) | 3.13 (≈ 1.99 µg/mL) | 0.25 | 0.6 (≈ 0.381 µg/mL) | 3.13 (≈ 1.99 µg/mL) | 0.05 | 1.56 (≈ 0.99 µg/mL) | 0.25 | 0.38 | 0.025 | 0.05 | 8 (≈ 5.08 µg/mL) | 1.56 (≈ 0.99 µg/mL) | 0.05 | 1 | 6.25 (≈ 3.97 µg/mL) |  | 
18 | c1ccc(N2CCNCC2)cc1 [PHENYLPIPERAZINE] | > 2000 | > 2000 |  | > 2000 | > 2000 |  | > 2000 |  |  |  |  | > 2000 | > 2000 |  |  | > 2000 |  | 
19 | [O-]/[N+](=N\O)N1CCN(c2ccccc2)CC1 | > 2000 | > 2000 |  | > 2000 | > 2000 |  | > 2000 |  |  |  |  | > 2000 | > 2000 |  |  | > 2000 |  | 
